System: MS2 coat protein
Test: apparent Kd, MS2 coat protein; higher = weaker binding; RNA-MaP array; tryptophan 2.4 mM where present
How it was run: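 Designs were transcribed by stalled E. coli RNA polymerase on Illumina sequencing-chip clusters. They were titrated with SNAP-549-labelled MS2 coat protein from 0.7 or 1.5 nM, doubling to 3 µM, in 100 mM Tris-HCl pH 7.5, 80 mM KCl, 4 mM MgCl2, BSA, DTT, yeast tRNA and Tween-20, without and then with constant ligand. The apparent Kd is the median of filtered per-cluster fits after normalisation of green signal to red-channel RNA signal and control-cluster median Fmax.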

[1] = designed as: OFF switch for tryptophan, no ligand
[2] = ligand present: tryptophan, designed as: OFF switch for tryptophan
[3] = designed as: ON switch for tryptophan, no ligand
[4] = ligand present: tryptophan, designed as: ON switch for tryptophan

Question: What does the source list for “ACACAAUACAUGAGGAUCACCCAUGUAAAACGAGGACCGGUACGGCCGCCACUCGAAUACAGGAAACCUCGGAAUAUUAAGUGAA”?
Answer: apparent Kd [1]: 0.0518 µM; apparent Kd [2]: 0.038 µM

Question: What does the source list for “AUACAUGAGGAUCACCCAUGUCCUCGUGAUCGAGGACCGGUACGGCCGCCACUCGGUCCUCGCGAGGAGGAGUCAAAGACUCCUA”?
Answer: apparent Kd [3]: 0.178 µM; apparent Kd [4]: 0.128 µM

Question: With “GGGAGAUAGGCGGCCGCCACUGAUUUUCAUAUAUAUAUAACAUGAGGAUCACCCAUGUAGAUAUACAGGACCGGGCCUAUUUUUU” as the sequence, how does the “apparent Kd” value [3] read?
Answer: 0.0175 µM

Question: What about the “apparent Kd” value [4] of the same sequence?
Answer: 0.0162 µM

Question: For “CACGAAAGAUCGGCCGCCACUAACCUGUGUGUACUAGCACAUGAGGAUCACCCAUGUUCUUGCGUUAGGACCGGGAUUGAGCGUG”, which “apparent Kd” value [1] is on record?
Answer: 0.023 µM

Question: And the “apparent Kd” value [2]?
Answer: 0.0217 µM

Question: For “GGACUCGUCACGGCCGCCACUGCGGUGGUGUGACAUGAGGAUCACCCAUGUUGUCAUGCGGCCCUUAGGACCGGGUGUCGCUUCC”, which “apparent Kd” value [1] is on record?
Answer: 0.169 µM

Question: And the “apparent Kd” value [2]?
Answer: 0.198 µM

Question: What does the source list for “GAGGAAACUCACAUGAGGAUCACCCAUGUACGAGGACCGGUACGGCCGCCACUCGAAACCAUGGGCGGUAGUACGUGGAAGCUUG”?
Answer: apparent Kd [1]: 0.0218 µM; apparent Kd [2]: 0.0959 µM

Question: What does the source list for “AGAGCAUUGACGGCCGCCACUUAUGUCACAUGAGGAUCACCCAUGUGAUGGGUGAUAGCCCGGUUGAGGACCGGGUCAAUGCUCA”?
Answer: apparent Kd [3]: 0.0127 µM; apparent Kd [4]: 0.0179 µM

Question: What does the source list for “UGGGUACCGACGGCCGCCACUGAAUAUAGACAUGAGGAUCACCCAUGUAGAGAUCCUAGAAUAAACAGGACCGGGUCUGGUGCUA”?
Answer: apparent Kd [1]: 0.22 µM; apparent Kd [2]: 0.361 µM

Question: For “GGGUGGUAGGCGGCCGCCACUGAUUUUUAUUUAUAGAUGACAUGAGGAUCACCCAUGUUUAUAUGCAGGACCGGGCCUGUUGUGG”, which “apparent Kd” value [3] is on record?
Answer: 0.0157 µM

Question: And the “apparent Kd” value [4]?
Answer: 0.0142 µM

Question: “AAUAAUAGGUGAUCUUGAGUCGUACCGUAACGAGGACCGGUACGGCCGCCACUCGAACAUGAGGAUCACCCAUGUAUGUAUGAUA” was tested. Which “apparent Kd” value [3] did it give?
Answer: 0.09 µM

Question: What about the “apparent Kd” value [4] of the same sequence?
Answer: 0.117 µM

Question: For “UAUAUAUAUCACUAACUGUUCUUGAGGUCUCGAGGACCGGUACGGCCGCCACUCGUACCGCCUCACAUGAGGAUCACCCAUGUCC”, which “apparent Kd” value [1] is on record?
Answer: 0.063 µM

Question: What about the “apparent Kd” value [2] of the same sequence?
Answer: 0.0591 µM

Question: What does the source list for “AAUUCAAUUUUCUUGAUGUAUUAUAUAUUUCGAGGACCGGUACGGCCGCCACUCGUUAAUUACAUGAGGAUCACCCAUGUUAGCU”?
Answer: apparent Kd [1]: 0.0168 µM; apparent Kd [2]: 0.014 µM

Question: For “CACGAAAGAUCGGCCGCCACUCAUGUUUCUUACAUGAGGAUCACCCAUGUAUUUUCUUUCUUUUAGAGGACCGGGAUCGAGCGUG”, which “apparent Kd” value [3] is on record?
Answer: 0.0408 µM

Question: And the “apparent Kd” value [4]?
Answer: 0.0184 µM

Question: With “GUGAGCGCCGAACAUCGCUGGUCCUCUAUCCGAGGACCGGUACGGCCGCCACUCGACAUGAGGAUCACCCAUGUUGGCACUGGCG” as the sequence, how does the “apparent Kd” value [1] read?
Answer: 0.00937 µM

Question: And the “apparent Kd” value [2]?
Answer: 0.0106 µM

Question: Which “apparent Kd” value [1] does the source give for “GGUUGGUCCUCACAUGAGGAUCACCCAUGUCGAGGACCGGUACGGCCGCCACUCGAUUGUACCAGGGCUUAAGAGCCUAUGAGCA” here?
Answer: 0.0111 µM

Question: What about the “apparent Kd” value [2] of the same sequence?
Answer: 0.00844 µM

Question: For “UAUAUAUACUCGGCCGCCACUGAGAGAGUCAUGUAAACAUGAGGAUCACCCAUGUAAUAUAUAUACAGGACCGGGAGUAUAUGAA”, which “apparent Kd” value [1] is on record?
Answer: 0.0154 µM

Question: And the “apparent Kd” value [2]?
Answer: 0.0136 µM

Question: Which “apparent Kd” value [1] does the source give for “GGCUAGGUCUCGGCCGCCACUGCUACAUGAGGAUCACCCAUGUACCUGGGCGGUCGCUCCCUCGGCAGGACCGGGAGACAUUCGU” here?
Answer: 0.00997 µM

Question: And the “apparent Kd” value [2]?
Answer: 0.023 µM

Question: For “AGGUACGAAAACGUGGGUGAGUCGUACCAACGAGGACCGGUACGGCCGCCACUCGAAUAAACAUGAGGAUCACCCAUGUAAUAAU”, which “apparent Kd” value [3] is on record?
Answer: 0.0424 µM

Question: And the “apparent Kd” value [4]?
Answer: 0.107 µM

Question: Which results are given for “AUCUUUGACGAUCUGGGAAAACCAGAUCGGCGAGGACCGGUACGGCCGCCACUCGUGUAUAAUAUACAUGAGGAUCACCCAUGUA”?
Answer: apparent Kd [3]: 0.0404 µM; apparent Kd [4]: 0.0296 µM

Question: What does the source list for “GGAUAGGACACGGCCGCCACUACCUAGGAUACUAGAAACAUUUCCUCACAUGAGGAUCACCCAUGUAGGACCGGGUGUCCUAUCG”?
Answer: apparent Kd [1]: 0.273 µM; apparent Kd [2]: 0.115 µM

Question: With “GUUAUAUGAAAACAUAUAACAGUGGGUGAACGAGGACCGGUACGGCCGCCACUCGGACAUGAGGAUCACCCAUGUCCAUGUGAAA” as the sequence, how does the “apparent Kd” value [1] read?
Answer: 0.0158 µM

Question: What about the “apparent Kd” value [2] of the same sequence?
Answer: 0.0414 µM

Question: For “CGUAGUAUCAGACAUGAGGAUCACCCAUGUCGAGGACCGGUACGGCCGCCACUCGGCAGUUUGCGUCCUCAGGUACUCCAGGUAA”, which “apparent Kd” value [1] is on record?
Answer: 0.0159 µM

Question: And the “apparent Kd” value [2]?
Answer: 0.0187 µM

Question: Which “apparent Kd” value [3] does the source give for “AAUAAGAUCCUCAUGUGAGUCGUACCAUAACGAGGACCGGUACGGCCGCCACUCGAACAUGAGGAUCACCCAUGUAGGUACGACA” here?
Answer: 0.118 µM

Question: And the “apparent Kd” value [4]?
Answer: 0.176 µM

Question: For “CCAUGCAGGUCGGCCGCCACUACACACAUGAGGAUCACCCAUGUAGUUACUGGGUGAAGUGGCAGUAGGACCGGGACCUGCACAU”, which “apparent Kd” value [3] is on record?
Answer: 0.311 µM

Question: What about the “apparent Kd” value [4] of the same sequence?
Answer: 0.729 µM

Question: For “UCGUGUCUAUUGGUUUAGCUUUAAUCGUUACGAGGACCGGUACGGCCGCCACUCGAUUUAACAUGAGGAUCACCCAUGUACUCUC”, which “apparent Kd” value [1] is on record?
Answer: 0.019 µM

Question: What about the “apparent Kd” value [2] of the same sequence?
Answer: 0.0212 µM

Question: What does the source list for “AUGGUAAGAACAUGAGGAUCACCCAUGUGACGAGGACCGGUACGGCCGCCACUCGUACCUUAGUCGUCGAACAGAGGAUUCAUGU”?
Answer: apparent Kd [3]: 0.0892 µM; apparent Kd [4]: 0.066 µM

Question: How did the “apparent Kd” value [1] turn out when “GUACACUAGUCGGCCGCCACUGUUACAUGAGGAUCACCCAUGUAGGAUCACCCAUGACAUGAGGAUAGGACCGGGACGCAUGAGG” was run?
Answer: 0.045 µM

Question: What about the “apparent Kd” value [2] of the same sequence?
Answer: 0.0413 µM

Question: Which “apparent Kd” value [1] does the source give for “CCUCAUGAACAUGAGGAUCACCCAUGUACACGAGGACCGGUACGGCCGCCACUCGAAUAACCUAAAUAUAAAUAAUAAUAAUAGG” here?
Answer: 0.0158 µM

Question: And the “apparent Kd” value [2]?
Answer: 0.043 µM

Question: How did the “apparent Kd” value [1] turn out when “GUUUUAUACUCGGCCGCCACUGAGAGAGUCAUGUAAACAUGAGGAUCACCCAUGUAAUAUAUAUACAGGACCGGGAGUAGGGUAA” was run?
Answer: 0.0129 µM

Question: What about the “apparent Kd” value [2] of the same sequence?
Answer: 0.0154 µM

Question: What does the source list for “AUAAAUGGGUUAAUUAGUUUUAGGUCCAGUCGAGGACCGGUACGGCCGCCACUCGUCCCAAGUUACAUGAGGAUCACCCAUGUUA”?
Answer: apparent Kd [1]: 0.0466 µM; apparent Kd [2]: 0.0675 µM

Question: With “AGACUGUAAAGUCUACCGGUCAACAAUAAUCGAGGACCGGUACGGCCGCCACUCGAUGUGAUAUACACAUGAGGAUCACCCAUGU” as the sequence, how does the “apparent Kd” value [3] read?
Answer: 0.0162 µM

Question: And the “apparent Kd” value [4]?
Answer: 0.0155 µM

Question: Which results are given for “GGGUGGUAGGCGGCCGCCACUGAUUUUCAUUCCUAGAUGACAUGAGGAUCACCCAUGUUUAUGGGCAGGACCGGGCCUGCUGUGG”?
Answer: apparent Kd [3]: 0.0627 µM; apparent Kd [4]: 0.0557 µM

Question: “AACAUGAGGAUCACCCAUGUCCUCGUGUACCGAGGACCGGUACGGCCGCCACUCGGUUCUCGCGAGGAUGGUCAAAGACUAUCCA” was tested. Which “apparent Kd” value [3] did it give?
Answer: 0.417 µM

Question: And the “apparent Kd” value [4]?
Answer: 0.47 µM

Question: “UCAUAAGUACCGGUCCUCAGAUCCUCAUGACGAGGACCGGUACGGCCGCCACUCGAAACAUGAGGAUCACCCAUGUAAUAACAUU” was tested. Which “apparent Kd” value [1] did it give?
Answer: 0.0209 µM

Question: What about the “apparent Kd” value [2] of the same sequence?
Answer: 0.0185 µM

Question: Which “apparent Kd” value [1] does the source give for “GCUGCAGCUACGGCCGCCACUGUUACGUGAGACAUGAGGAUCACCCAUGUUGAUGUUUUACAGAAUAGGACCGGGUAGUUGUAGU” here?
Answer: 0.00907 µM

Question: And the “apparent Kd” value [2]?
Answer: 0.0102 µM

Question: Which “apparent Kd” value [1] does the source give for “AAUUAUCAGUCGGCCGCCACUGACACAUGAGGAUCACCCAUGUAACAUGGGUAAAAUUAACUGAACAGGACCGGGACAAAGGCUA” here?
Answer: 0.378 µM

Question: And the “apparent Kd” value [2]?
Answer: 0.499 µM

Question: For “CGAUAUAAGACGGCCGCCACUAUUAAGUAACAAAAUAAACAUGAGGAUCACCCAUGUACAUGGGAUAGGACCGGGUCCAAUAACG”, which “apparent Kd” value [3] is on record?
Answer: 0.163 µM

Question: What about the “apparent Kd” value [4] of the same sequence?
Answer: 0.0769 µM

Question: How did the “apparent Kd” value [1] turn out when “CGUAUUGGAAACAGUACGAGUGAUCCGGUCCGAGGACCGGUACGGCCGCCACUCGAUAUAAAUAAACAUGAGGAUCACCCAUGUA” was run?
Answer: 0.0163 µM

Question: What about the “apparent Kd” value [2] of the same sequence?
Answer: 0.0257 µM

Question: “UCUGUUUGCUUUGUUUGUUUCUUCUUUGAGCGAGGACCGGUACGGCCGCCACUCGGGUUACAUGAGGAUCACCCAUGUGGUUUCU” was tested. Which “apparent Kd” value [3] did it give?
Answer: 0.0989 µM

Question: What about the “apparent Kd” value [4] of the same sequence?
Answer: 0.0578 µM

Question: How did the “apparent Kd” value [1] turn out when “AUAAAUAAUAAAUAAGAUAAAAUGGGUGAACGAGGACCGGUACGGCCGCCACUCGGACAUGAGGAUCACCCAUGUCCAUGUGAAA” was run?
Answer: 0.0202 µM

Question: What about the “apparent Kd” value [2] of the same sequence?
Answer: 0.0276 µM

Question: Which results are given for “UUCUACGGCGAUCUGGGUUUACCAGAUCGACGAGGACCGGUACGGCCGCCACUCGUGUUUCUUUAACAUGAGGAUCACCCAUGUA”?
Answer: apparent Kd [3]: 0.048 µM; apparent Kd [4]: 0.0224 µM
